Data set [1] in a line: Cytotoxicity against human HT-29 cells after 24 hrs by MTS assay. It is filed as functional, cell-based. Particulars: HT-29, 24 h. Summed up: (§1)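 Cells were exposed for 24 h to compound diluted 1:10, 1:100, 1:1000 and 1:10,000 from a 4 mg/ml DMSO stock; untreated controls were grown in non-modified medium. MTS was added for 2 h at 37 °C under 5% CO2, and absorbance was read at 490 nm. Viability is expressed as % of untreated control, averaged over three independent assays. EC50 or IC50 values were calculated from the plotted data.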
A general note: Tetrazolium dyes change colour on reduction, which living cells bring about.

A short description of data set [2]: Cytotoxicity against human MDA-MB-231 cells after 24 hrs by MTS assay. The data set is classed as functional, cell-based. Conditions: MDA-MB-231, 24 h. Summed up: as §1
The nature of data set [3]: Cytotoxicity against human HeLa cells after 24 hrs by MTS assay. The data set is classed as functional, cell-based. In outline:
as §1

Data set [4] can be described thus: Cytotoxicity against human HepG2 cells after 24 hrs by MTS assay. The data set is classed as functional, cell-based. Particulars: HepG2, 24 h. Summed up:
as §1

Data set [5] is described as follows: Cytotoxicity against human LEP-3 cells after 24 hrs by MTS assay. It is filed as toxicity, cell-based. Summed up: as §1
Data set [6] in a line: Photostability of the compound in DMF at 2185 +/- 0.087 10^-5mol/L measured up to 240 mins in presence of UV-light by UV-vis spectrophotometric analysis. Conditions: 4 h.
Data set [7] in a line: Photostability of the compound in DMF at 3916 +/- 0.158 10^-5mol/L measured up to 240 mins in presence of UV-light by UV-vis spectrophotometric analysis. Conditions: 4 h.
Data set [8] in a line: Photostability of the compound in DMF at 5242 +/- 0.209 10^-5mol/L measured up to 240 mins in presence of UV-light by UV-vis spectrophotometric analysis. Conditions: 4 h.
Data set [9] in a line: Photostability of the compound in DMF at 2275 +/- 0.091 10^-5mol/L measured up to 240 mins in presence of UV-light by UV-vis spectrophotometric analysis. Particulars: 4 h.
The nature of data set [10]: Photostability of the compound in DMF at 4089 +/- 0.164 10^-5mol/L measured up to 240 mins in presence of UV-light by UV-vis spectrophotometric analysis. Conditions: 4 h.
Data set [11] is described as follows: Antiproliferative activity against human HT-29 cells after 24 hrs by MTS assay. Particulars: HT-29, 24 h. The data set is classed as functional, cell-based. Summed up: as §1
Data set [12] can be described thus: Antiproliferative activity against human MDA-MB-231 cells after 24 hrs by MTS assay. It is filed as functional, cell-based. Conditions: MDA-MB-231, 24 h. In outline:
as §1

The nature of data set [13]: Antiproliferative activity against human HeLa cells after 24 hrs by MTS assay. The data set is classed as functional, cell-based. In outline:
as §1

Data set [14] is described as follows: Photostability of the compound in DMF assessed as drug degradation at 3128 +/- 0.125 10^-5mol/L measured after 240 mins in presence of UV-light by UV-vis spectrophotometric analysis. It is filed as physicochemical. Conditions: DMF solution under UV light; read-out: Drug degradation.
Data set [15] in a line: Antiproliferative activity against human HepG2 cells after 24 hrs by MTS assay. It is filed as functional, cell-based. Conditions: HepG2, 24 h. Summed up:
as §1

Data set [16] is described as follows: Antiproliferative activity against human LEP-3 cells after 24 hrs by MTS assay. The data set is classed as cell-based. Conditions: LEP-3, 24 h. In outline:
as §1

Another data set has as its system HT-29. Kind of data set: Ratio of IC50 for human LEP-3 cells to IC50 for human HT-29 cells.

From ChEMBL document CHEMBL3872203, “Synthesis, anticancer activity and photostability of novel 3-ethyl-2-mercapto-thieno[2,3-d]pyrimidin-4(3H)-ones” (Eur J Med Chem, 2016) come the findings set out here.

Broadly, the pIC50 is the IC50 on a negative log10 scale, so that one unit is a factor of ten. High values mean a small IC50, low ones a large IC50. The IC50 is the concentration needed to halve the response being measured. High values mean lower potency, low ones higher potency. As a reminder, the pEC50 is the negative decadic logarithm of the EC50, by convention in mol/L. A low value points to a high EC50.

Structures are written as SMILES. pEC50, pIC50: −log10 of the molar value.

As to `CCNC(=S)NNC(=O)CSc1nc2sc(C(=O)OCC)c(C)c2c(=O)n1CC`, the pIC50 in data set [1] is 5.13; in [2], 9.64; in data set [3], 5.06; in [4], 5.06. In [5], the IC50 at 24 h was found to be 800 nM. In addition, the Stability entry in data set [6], in [7], in data set [8], in data set [9] and in data set [10] was “Stable” throughout.
In the case of `CCNC(=S)NNC(=O)CSc1nc2sc(C)c(C)c2c(=O)n1CC`, the pEC50 in data set [11] is 7.07; in data set [12] it was 5.05; in data set [13] it was 6.37. In data set [5], this compound registered an IC50 at 24 h of 10 nM. Also, the degraded at 4 h in data set [14] came out at 30%.
As to `CCNC(=S)NNC(=O)CSc1nc2sc3c(c2c(=O)n1CC)CCCC3`, the pEC50 is 5.95 in data set [11]; 5.03 in data set [12]; 5.10 in data set [13]; 5.57 in [15]; 5.08 in data set [16]. The Stability result in [6], in [7], in [8], in [9] and in data set [10] was “Stable” throughout.
Turning to `CCNc1nnc(CSc2nc3sc4c(c3c(=O)n2CC)CCCC4)s1`, the results for the pEC50 in data set [12] and in data set [13] were 9.00 and 5.03, respectively. In addition, the pIC50 was 9.00 in data set [1] and 5.01 in [4]. In [5], this compound registered an IC50 at 24 h of 9770 nM. Besides, in the data set on HT-29, the “Ratio IC50” value was determined as 100. Moreover, the Stability entry in data set [6], in [7], in data set [8], in data set [9] and in data set [10] was “Stable” throughout.
Regarding `CCNc1nnc(CSc2nc3sc(C(=O)OCC)c(C)c3c(=O)n2CC)s1`, the pIC50 in [1] is 5.04; in [2] it was 5.67; in [3], 6.08; in [4], 5.02. Moreover, half-maximal inhibition in data set [5] (IC50 at 24 h) was put at 89 nM. The Stability entry in [6], in data set [7], in data set [8], in data set [9] and in [10] was “Stable” each time.
With `CCNc1nnc(CSc2nc3sc(C)c(C)c3c(=O)n2CC)s1`, the pIC50 in data set [1] is 5.45; in data set [2], 5.03; in data set [3], 5.13; in data set [4], 6.00. The compound also gave an IC50 at 24 h in data set [5] of 191000 nM. For the same compound, the Stability result in [6], in [7], in [8], in data set [9] and in data set [10] was “Stable” each time.
